Published values collected from several papers.
Protocols differ between the studies behind these lines. pIC50, pKd: −log10 of the molar value.
rep main protease: Replicase polyprotein 1ab, main protease (rep, Severe acute respiratory syndrome coronavirus 2, UniProt P0DTD1)
rep methyltransferase: Replicase polyprotein 1ab, methyltransferase (rep, Severe acute respiratory syndrome coronavirus 2, UniProt P0DTD1)

CN1Cc2ccccc2[C@@H]2c3cccc4[nH]cc(c34)C[C@H]21  pIC50 (rep main protease; enzyme activity; inhibitor): < 4.70
COC(=O)c1c(NC(=O)c2cc3ccccc3o2)sc(C)c1C  pIC50 (rep methyltransferase; enzyme activity; inhibitor): 4.64
O=c1oc2cc(O)ccc2c2ccccc12  pKd (rep main protease; binding; SPR): 4.28
N=C(N)NN=C1C=CC(=NNC(N)=S)C=C1  pIC50 (rep main protease; enzyme activity; inhibitor): 5.03
[H]/N=C(\N/C(=N/[H])NCCCCCCNC(=N)NC(=N)Nc1ccc(Cl)cc1)Nc1ccc(Cl)cc1  pIC50 (rep methyltransferase; enzyme activity; inhibitor): 4.36
COc1ccc(N(Cc2cc(Cl)cs2)C(=O)Cc2cncc3ccccc23)cc1  pKd (rep main protease; binding; MST): 5.82
CCOC(=O)c1c(NC(=O)c2cc3ccccc3o2)sc(C)c1C  pIC50 (rep methyltransferase; enzyme activity; inhibitor): 4.55
CSc1ccc(N(Cc2cc(Cl)cs2)C(=O)Cc2cncc3ccccc23)cc1  pKd (rep main protease; binding; MST): 5.85
COc1cc(-c2ccc(/N=N/c3ccc4c(S(=O)(=O)O)cc(S(=O)(=O)O)c(N)c4c3O)c(OC)c2)ccc1/N=N/c1ccc2c(S(=O)(=O)O)cc(S(=O)(=O)O)c(N)c2c1O  pIC50 (rep main protease; enzyme activity; inhibitor): 5.01
